# SENP8 block-1 = SENP8 protease inhibition | inhibition, % at 10 µM | Q96LD8 | AID 2540 | purified SENP8, Z-RLRGG-aminoluciferin cleavage, luminescence | 330,000 compounds, 1.2% hits; in the data active = inhibition above about 50%
# SENP8 block-2 = SENP8 (human) protease inhibition. Q96LD8. inhibition, % at 20 µM. 360,000 compounds, 0.64% hits. recombinant SENP8, Nedd8 substrate fluorescence; in the data active = inhibition mostly above about 40%, no sharp cut-off; inactive = mostly below about 27%
# SENP6 inh = SENP6 protease inhibition. Q9GZR1. Recombinant SENP6 catalytic domain, aminoluciferin luminescence. inhibition, % at 10 µM. 330,000 compounds, 1.8% hits;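 active = inhibition above about 50% at the single tested dose, limit read from the data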;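 also: plate controls were DMSO wells with enzyme for no effect and DMSO wells lacking enzyme for full effect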
# SENP1 FRET inh = inhibitors of human SENP1 SUMO protease catalytic domain | Q9P0U3 | 360,000 compounds, 0.21% hits | inhibition, % at 10 µM | AID 624204 | recombinant SENP1 catalytic domain, CyPet-SUMO1-YPet FRET cleavage;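 active = inhibition at least 30% at 10 µM, raw YFP signal under a set limit, fluorescence ratio 0.5 to 1.5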;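 also: 0% = enzyme with DMSO and 100% = no enzyme wells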
#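 Controls: no-enzyme wells low, DMSO-plus-enzyme wells high control. Test system: human recombinant His6-tagged SENP1 catalytic domain enzyme. Reagent: SFCypet-SUMO1-SFYpet FRET protein substrate, 25 nM final. Doses: one dose per compound, 10 µM, 0.5% DMSO. Detection: FRET, CFP and YFP emission. Timing: 50 min reaction at room temperature.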
# SENP7 block = inhibitors of human SENP7 protease. Q9BQF6. recombinant SENP7, Z-RLRGG-aminoluciferin luminescence, 40 min. inhibition, % at 5 µM. 330,000 compounds, 1.5% hits;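 active = inhibition above about 50% at the single test dose, limit read from the data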;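 also: plate controls were DMSO with enzyme for no effect and no enzyme buffer wells for full effect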
# CendR NRP1 mod = alters CendR peptide binding to human NRP-1. 360,000 compounds, 0.85% hits. O14786. AID 602438. inhibition, % at 25 µM. FAM-RPARPAR peptide binding to NRP-1, fluorescence polarization;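 active = inhibition or corrected inhibition above about 18%, plus a signal ratio from 0.5 to 1.5, limit read from the data, passing the limit was not always enough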
# Target sequence (O14786 whole entry, looked up): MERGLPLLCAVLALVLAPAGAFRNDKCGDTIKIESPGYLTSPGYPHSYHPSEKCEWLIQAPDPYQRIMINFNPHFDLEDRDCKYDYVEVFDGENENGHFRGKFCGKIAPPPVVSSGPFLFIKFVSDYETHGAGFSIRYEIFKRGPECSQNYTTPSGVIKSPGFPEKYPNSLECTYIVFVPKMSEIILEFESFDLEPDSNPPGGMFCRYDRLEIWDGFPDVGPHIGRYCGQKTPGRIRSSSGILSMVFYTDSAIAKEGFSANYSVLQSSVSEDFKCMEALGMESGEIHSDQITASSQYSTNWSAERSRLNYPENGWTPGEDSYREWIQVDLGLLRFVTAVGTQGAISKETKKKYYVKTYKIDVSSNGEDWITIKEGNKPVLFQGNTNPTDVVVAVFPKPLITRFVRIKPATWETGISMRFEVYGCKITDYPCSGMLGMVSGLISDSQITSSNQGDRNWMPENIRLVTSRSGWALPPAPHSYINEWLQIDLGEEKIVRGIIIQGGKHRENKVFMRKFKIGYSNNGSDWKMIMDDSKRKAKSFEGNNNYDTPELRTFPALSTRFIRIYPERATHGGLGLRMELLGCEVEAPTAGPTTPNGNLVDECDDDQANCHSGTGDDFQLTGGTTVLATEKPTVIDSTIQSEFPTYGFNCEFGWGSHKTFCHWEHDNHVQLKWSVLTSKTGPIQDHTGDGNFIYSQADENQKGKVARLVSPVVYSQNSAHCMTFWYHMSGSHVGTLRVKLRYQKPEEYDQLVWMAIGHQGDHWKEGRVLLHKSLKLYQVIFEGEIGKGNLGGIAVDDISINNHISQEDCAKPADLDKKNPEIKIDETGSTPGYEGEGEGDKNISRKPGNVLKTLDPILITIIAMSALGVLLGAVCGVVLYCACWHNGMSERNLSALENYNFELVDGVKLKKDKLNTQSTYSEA
# SENP8 conf = human SENP8 inhibition, confirmed. shares compounds with SENP7 block. Recombinant SENP8, Z-RLRGG-aminoluciferin luminescence, 60 min. inhibition, % at 12.5 µM. 6,200 compounds, 40% hits. AID 488912;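 active = mean inhibition across replicates above about 50%, limit read from the data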
# SENP6 conf = confirmation of human SENP6 protease inhibitors. 6,200 compounds, 58% hits. recombinant SENP6, Z-RLRGG-aminoluciferin luminescence. shares compounds with SENP7 block. inhibition, % at 12.5 µM
# SENP7 confirm = human SENP7 inhibition, confirmed. inhibition, % at 12.5 µM. 6,200 compounds, 69% hits. AID 488917. recombinant SENP7, Z-RLRGG-aminoluciferin luminescence, 40 min. shares compounds with SENP7 block
# Casp3 select = caspase-3 inhibition (SENP selectivity assay) | inhibition, % at 12.5 µM | purified caspase-3, Z-DEVD-aminoluciferin luminescence, 60 min | shares compounds with SENP7 block | 6,200 compounds, 60% hits;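 active = mean inhibition above about 50%, limit read from the data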;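 also: plate controls were enzyme with DMSO for no effect and wells without caspase-3 for full effect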
# SENP luc ctr = luminescence interference (SENP counter-screen); shares compounds with SENP7 block; Pre-incubated SENP8/Z-RLRGG-aminoluciferin, luciferase luminescence interference; inhibition, % at 12.5 µM; 6,200 compounds, 39% hits; AID 488919;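 active = mean inhibition above about 50% when retested at one dose, limit read from the data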;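 also: plate controls were DMSO wells with completed reaction for no effect and substrate without enzyme for full effect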
# * marks the source's active call; other numbers are inactive results; · = no result shown. Compounds with a hit are over-represented: about 3.3% of the library has one in this group of screens.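 The calls were made as follows, unless noted: active = mean inhibition above about 50% in the one-dose retest (limit read from the data); inactive = the rest.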
SMILES,SENP8 block-1,SENP8 block-2,SENP6 inh,SENP1 FRET inh,SENP7 block,CendR NRP1 mod,SENP8 conf,SENP6 conf,SENP7 confirm,Casp3 select,SENP luc ctr
CC(C)(C)c1ccc(NC(=O)c2ccsc2)cc1,82*,21,86*,3,82*,0,86*,85*,98*,78*,29
CCOC(=O)c1ccc(S(=O)(=O)N2CCN(C(=O)c3cccc(S(=O)(=O)N4CC(C)OC(C)C4)c3)CC2)cc1 (configuration not stated),·,7,·,-1,·,-6,·,·,·,·,·
COc1ccc(C(C(=O)Nc2ccc3c(c2)OCCO3)n2c(=O)c(-c3ccco3)nc3ccccc32)cc1 (configuration not stated),·,-274,·,-23,·,-20,·,·,·,·,·
COc1oc(-c2ccccc2C)nc1C(F)(F)F,3,14,5,3,5,15,·,·,·,·,·
O=C(/C=C/Nc1ccc([N+](=O)[O-])cc1Br)c1cccc2ccccc12,9,-6,87*,-31,86*,-9,15,16,27,14,1
Cc1ccc(CNC(=O)c2ccc3c(=O)n(CC4CCCO4)c(=S)[nH]c3c2)cc1 (configuration not stated),-2,9,-15,0,14,-11,·,·,·,·,·
CN(C)c1ccc(N=Cc2nc(-c3ccccc3)oc2OC(=O)c2cccc(Cl)c2)cc1,-11,25,64*,-26,72*,28*,6,5,-1,26,8
COc1ccc(CCNC(=O)Nc2nc(C(N)CCc3ccccc3)cs2)cc1OC (configuration not stated),·,19,·,0,·,-5,·,·,·,·,·
O=C(CSc1ncccc1C(=O)O)c1ccccc1,-16,3,-13,0,-5,-3,·,·,·,·,·
COc1ccc(-c2cc3c(nn2)-c2ccccc2C3=O)cc1,96*,43*,97*,4,99*,10,-4,24,20,41,10
O=C(c1cnn(C(=O)c2ccccc2)c1)c1ccccc1O,-9,-96,-11,1,5,-51,·,·,·,·,·
Cc1ccc(CN2CCN(Cc3cnn(-c4ccc(Cl)cc4)c3)CC2CCO)o1 (configuration not stated),-11,4,-12,9,-2,-10,·,·,·,·,·
CC(c1ccccc1)N1C(=O)c2cccnc2C1=O (configuration not stated),-2,11,-6,1,-3,11,·,·,·,·,·
COc1ccc(-c2ccc(SCC(=O)NC3CCCCC3)nn2)cc1,-3,9,1,2,2,5,·,·,·,·,·
CC(=O)c1csc(Nc2ccccc2Cl)n1,14,13,42,0,54*,-21,14,15,70*,63*,48
Cc1ccc(S(=O)(=O)CCC(=O)Nc2nc(-c3ccncc3)cs2)cc1,5,1,52*,-1,-7,10,10,6,-7,-1,0
COc1cccc(-c2cc(C(=O)Nc3cccc(O)c3)no2)c1,94*,9,99*,0,97*,0,88*,90*,102*,92*,90*
Cc1ccc(C(=O)/C=C/C(=O)O)cc1,-1,22,-3,-1,-1,-8,·,·,·,·,·
CC(C)c1ccc(-c2csc(NC(=O)c3cccs3)c2C(=O)O)cc1,91*,-64,96*,-1,29,-30,11,98*,90*,84*,84*
COc1cc(OC)c(C(=O)OCC(=O)NCC2CCCCC2)cc1OC,0,-5,7,4,-10,10,·,·,·,·,·
O=C(Nc1ccc2ccccc2c1)c1ccccc1F,82*,8,86*,0,92*,-4,64*,89*,98*,82*,88*
Cc1ccc(NC(=O)CC2C(=O)NC3CCCCC3N2C(=O)c2ccc(F)cc2)cc1C (configuration not stated),3,7,54*,1,11,11,11,8,10,5,6
CN(C)c1ccc(NC(=O)Nc2cccc(Cl)c2)cc1,80*,17,89*,3,88*,-8,76*,85*,99*,82*,66*
C[C@H]1Cn2cnc(C(=O)NCc3ccc(CNC(=O)OC(C)(C)C)cc3)c2C(=O)N1,·,13,·,-1,·,-6,·,·,·,·,·
CC(C)C[C@@H]1COc2cc(N3CC[C@H](O)C3)ccc2S(=O)(=O)N1,·,22,·,0,·,-4,·,·,·,·,·
SMILES,SENP8 block-1,SENP8 block-2,SENP6 inh,SENP1 FRET inh,SENP7 block,CendR NRP1 mod,SENP8 conf,SENP6 conf,SENP7 confirm,Casp3 select,SENP luc ctr
Cc1noc(C)c1NC(=O)Nc1cccc2c1O[C@@H](CN(C)C)[C@@H](C)CN([C@H](C)CO)C2=O,-1,0,-7,0,-6,10,·,·,·,·,·
Fc1ccccc1N=C1NN=C(c2ccccc2)CS1,11,-28,-19,-2,0,-3,·,·,·,·,·
CCc1ccc(C(=O)Cn2ccsc2=N)cc1,75*,3,79*,2,81*,0,58*,54*,84*,66*,74*
N/C(=N\OC(=O)c1ccccc1)c1cccnc1,24,-7,39,-1,56*,1,16,17,61*,72*,38
Cc1ccccc1-c1nc(-c2ccc(NC(=O)c3cccs3)cc2)no1,17,-25,28,1,51*,2,15,17,48,46,41
O=C(/C=C/Nc1ccc(F)c(Cl)c1)c1ccccc1,34,-189,71*,-22,65*,-3,19,40,87*,58*,17
O=C(c1ccccc1)c1cc(-c2ccccc2)on1,97*,16,99*,1,101*,11,4,101*,104*,99*,94*
O=C(CCSc1ccc(F)cc1)NNC(=O)c1ccc([N+](=O)[O-])cc1,-14,8,20,1,-6,-9,·,·,·,·,·
Cc1ccc(C(=O)c2cc3ccccc3o2)cc1C,69*,27,82*,2,76*,3,5,72*,53*,29,26
COc1cc(/C=C/CN2CCC(C(=O)NC(c3ccc(F)cc3)c3ccc4ccccc4n3)CC2)ccc1OC(C)=O (configuration not stated),·,11,·,-7,·,-5,·,·,·,·,·
Cc1cccc(-n2ncc3c(N4CCC(C)CC4)ncnc32)c1,54*,5,61*,2,38,3,60*,59*,83*,47,37
